For 167 variants, yeast fitness results are on record in the RNAGym collection of RNA variant scans (doi:10.1126/science.aae0568).

Fewer inactive variants are shown than the library holds. Some results are limits rather than exact numbers.

To fix the notation:
B1: tRNA (parent)
chain: GUUCCGUUGGCGUAAUGGUAACGCGUCUCCCUCCUAAGGAGAAGACUGCGGGUUCGAGUCCCGUACGGAACG

This series covers variants of B1. Kind of series: yeast fitness relative to wild type (ratio to wild type); higher = fitter; tRNA-Arg(CCU), competitive growth, 37 C, YPD. Summed up: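 Variants of the tRNA-Arg(CCU) gene were chemically synthesised with a 3% per-site mutation rate across 69 sites and placed at the native genomic locus in Saccharomyces cerevisiae. Six parallel replicates of the pooled strains were competed in YPD at 37°C for 24 hours, and gene amplicons from the start and end populations were read by 100-nucleotide paired-end sequencing. Darwinian fitness relative to wild type was derived from changes in genotype frequencies. Genotypes required ≥ 100 starting reads, and estimates < 0.5 were set to 0.5.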
Take C27A U28C C29G: the yeast fitness amounted to 0.633.
Under G9C C30G G38C G58C C66A stands 0.535.
For G18A C22U, the yeast fitness stood at 0.636.
In the case of G44C G63C, the yeast fitness worked out at 0.623.
Consider C4G U7G G63C, for which the yeast fitness is 0.521.
As for C11U U26C U47A, the figure is 0.555; as for G41A U54A, 0.674; as for U32A G52C, ≤ 0.5.
Turning to G18C C29G A45G C66U, the yeast fitness came to 0.613.
With U3A C60A, the yeast fitness stood at 0.677.
Take G6C A37U A57C A69U A70C: the yeast fitness is ≤ 0.5.
In the case of A15G A37U A43C, the yeast fitness stood at 0.518.
Under U3G A21C G51A stands 0.605.
Under U2G C4U G25A A40C C46U stands ≤ 0.5; under C4U U26A C46U, 0.972.
Turning to A69G A70C, the yeast fitness came out at 0.896.
With U13C A43U C66U, the yeast fitness is 0.705.
Consider G9A G25C C30U G51C G58U, for which the yeast fitness is ≤ 0.5.
Take G23C G25C C55G: the yeast fitness was ≤ 0.5.
Under C31U A42G G58A stands 0.716.
As for C22A U28G G67U, the figure is ≤ 0.5; as for C5A U16A A45G G50A C61U, ≤ 0.5; as for A15G A57G C62G C66U, ≤ 0.5.
As for U3C C5G C34A A37U G44A G51A C55A, the yeast fitness is ≤ 0.5.
As to C31G G58C C62U, the yeast fitness was 0.838.
Consider A20U G44C C60A, for which the yeast fitness was found to be 0.617.
As for A14U C22U A45U, the figure is ≤ 0.5; as for U8A C29G A40G G63A, ≤ 0.5.
As to U8A A43U G52C C60A, the yeast fitness was ≤ 0.5.
As for C11G U28C C60A G67A, the figure is 0.567; as for G12A G38A G48A, ≤ 0.5; as for C27A A57G G63A, 0.551.
Consider U53A G67U, for which the yeast fitness was 0.657.
Under C29A C30A G67U stands 0.667; under A21G A40C G50C, ≤ 0.5; under C24U G44A C66A, 0.563.
With G6A C11A C46G, the yeast fitness was ≤ 0.5.
C27G C29G C34U C55U C61G: the yeast fitness was 0.65.
Take C33G G41A G50A: the yeast fitness amounted to 0.624.
Regarding A37G A43G, the yeast fitness worked out at 0.734.
On to U2G C33G A45G A70U, for which the yeast fitness was ≤ 0.5.
For the variant U3C A40U G44C, the yeast fitness came out at 0.625.
For the variant C29G A36G G38A A45G, the yeast fitness is ≤ 0.5.
Under C5U U8C C29G U53G stands ≤ 0.5.
Consider A14U U35C U53G C66G, for which the yeast fitness was ≤ 0.5.
For the variant U8C A57C, the yeast fitness was determined as 0.599.
C11G C24A C66G: the yeast fitness is ≤ 0.5.
Under C5A U13A A45C stands 0.576; under G10A U35G A43G C46U, 0.587.
For U8A G41A A69U, the yeast fitness was ≤ 0.5.
C22U A70G: the yeast fitness was found to be 0.784.
With C22A C29A G44C, the yeast fitness came out at 0.605.
As for C24U A37U A40U, the figure is 0.568; as for U3A U19C C24U A37G C60G, ≤ 0.5.
As for C33U C46U G68C, the figure is 0.615; as for U7A C34G C62U G68C, 0.559.
Turning to A14C A40U A43C, the yeast fitness was 0.564.
On to G18A A20U C49G U54A G68U A69U, for which the yeast fitness was ≤ 0.5.
Regarding C31G C46U, the yeast fitness was found to be 0.998.
Regarding C4G C5U U16A C34A C66A, the yeast fitness was ≤ 0.5.
Under C34U G51U U54A C60U A65C stands ≤ 0.5.
Under U3C C5G C11G G48A A69G stands ≤ 0.5.
On to C33G A40U A70G, for which the yeast fitness was 0.545.
Take G39C G48C: the yeast fitness was 0.688.
For G12A U54C, the yeast fitness came out at 0.797.
Regarding C11U C27U C31U A36C G44C A45G G56C, the yeast fitness was ≤ 0.5.
On to U3A G10A U19A A42G U64A, for which the yeast fitness is ≤ 0.5.
As to U7A A36U, the yeast fitness worked out at 0.607.
Under C30U A70G stands 0.941; under U54G G68A, 0.541.
With U26G G39C A45G A57C C61G, the yeast fitness was found to be 0.592.
Take U19A C49G U59C C60G C62G: the yeast fitness is ≤ 0.5.
With A20G A37C, the yeast fitness was determined as 0.929.
Consider C4U A42U C61G, for which the yeast fitness came to 0.593.
As for A21U G68C, the yeast fitness came to 0.687.
As for C30G C31G G38C C46G C49U, the figure is 0.532.
For the variant A20C C29U U32A C62U A70U, the yeast fitness is ≤ 0.5.
On to U2C G23A C24U A45U C60A, for which the yeast fitness stood at 0.61.
Under C49G A57C G67U stands 0.576; under A57G G58A, 1.01.
With A15C A21G C22U U47C, the yeast fitness was ≤ 0.5.
As for C24U C55G A57C, the yeast fitness was ≤ 0.5.
Consider C5A U8C G10A A21G A45C G56C, for which the yeast fitness was ≤ 0.5.
U7A C34G G39A: the yeast fitness is ≤ 0.5.
Turning to C4G U8G A42C C55U, the yeast fitness is ≤ 0.5.
For G9C U32C A43C, the yeast fitness was ≤ 0.5.
As for C33A C34G, the figure is 0.755; as for C11A C22G C29U U32C, 0.706; as for U28A A42G C66U G67C, ≤ 0.5.
As to C5G C11G A42G G68A, the yeast fitness was ≤ 0.5.
A21G C29G C46U C60U G67C: the yeast fitness was ≤ 0.5.
As to U3G U35C A43U U54A A57C, the yeast fitness is ≤ 0.5.
Under C33G A42U C61G stands ≤ 0.5.
G6A G17C G18C A45G G58C C66U: the yeast fitness was ≤ 0.5.
Consider A20G C24G C33A A36U, for which the yeast fitness is ≤ 0.5.
Consider C5G C27G C33U G56A U64C A69U, for which the yeast fitness is ≤ 0.5.
Regarding G10A U13G C27U C46G A69C, the yeast fitness stood at 0.506.
Under U19A G25C C33A A37G C55U stands ≤ 0.5; under U3G C33U, 0.691.
As for G6A A37U A40C, the yeast fitness is ≤ 0.5.
For C29U C33A G38A, the yeast fitness was ≤ 0.5.
As to U3G A45C G63A A69U, the yeast fitness is 0.831.
For U59A G68A, the yeast fitness turned out to be 0.791.
A21U A43C C62U A65U: the yeast fitness is ≤ 0.5.
For the variant A40G A43U C49U C66U, the yeast fitness was ≤ 0.5.
Consider U16G C34U A40G A43G C62A A69C, for which the yeast fitness was ≤ 0.5.
Take U3C G12A A45U C66G: the yeast fitness turned out to be 0.685.
Take U8G A21C A43U U59A G63A: the yeast fitness is ≤ 0.5.
On to G39C C49G C66U, for which the yeast fitness is ≤ 0.5.
Take C31G G48A C55A C62A: the yeast fitness is ≤ 0.5.
Under G6A G10C A20G C22U G38C U53C C61G stands ≤ 0.5; under U2G A20C G38A, ≤ 0.5.
Turning to C30U A37C C49U C66U, the yeast fitness was ≤ 0.5.
Turning to C24A A42G C61U C62G, the yeast fitness was 0.541.
On to A20G A40G G50C A65G C66U, for which the yeast fitness is ≤ 0.5.
G6C A15U A43U A65U: the yeast fitness is ≤ 0.5.
With G12C A36C, the yeast fitness is 0.518.
As for U8G C24G C33G A36U C49G C62G C66G A69C, the figure is 0.602.
For C4G G68A, the yeast fitness stood at 0.904.
U7C U26C: the yeast fitness came to 0.866.
Turning to C27U C33U A40C C55A A65G, the yeast fitness is 0.503.
G9C A15U C60G C61G G68C: the yeast fitness was ≤ 0.5.
On to C4U C5U A14C G68A, for which the yeast fitness is ≤ 0.5.
Turning to G23C C60A A70U, the yeast fitness came to 0.536.
As for A40G A43C, the figure is 1.04; as for A20C A21G, 0.953.
Consider A42C C60G C62G G68C, for which the yeast fitness is ≤ 0.5.
Under A15C C27G stands 0.571; under U7C C31G C34U C55U G58A C61U, 0.666; under C34G A43C C49U G56A, ≤ 0.5.
With C4U U35C A70U, the yeast fitness amounted to 0.711.
As to C5G U54C C55G, the yeast fitness was ≤ 0.5.
Regarding G23C C24G C34G U64A G67A, the yeast fitness is ≤ 0.5.
Regarding C27G G41A G67U, the yeast fitness came to 0.709.
As for C11A C31U U53A A65U, the yeast fitness is ≤ 0.5.
C5A U13C C29U C55U G56A: the yeast fitness was ≤ 0.5.
Consider C5U C27A A42U C49G C60A, for which the yeast fitness was 0.817.
In the case of C5U A14G C33G A40G, the yeast fitness was ≤ 0.5.
Under U28C A42G U47A stands 0.535; under C46U G50A C61U, 0.749.
G17A U59C: the yeast fitness was 0.62.
Take U19C C62A: the yeast fitness is 0.713.
As for G38C C60G, the yeast fitness is 0.567.
On to C5G G63A A69C, for which the yeast fitness came out at 0.614.
For the variant C5A G23C G50C, the yeast fitness is ≤ 0.5.
C30U C60U: the yeast fitness came out at 0.734.
In the case of A15U U64C A65G, the yeast fitness turned out to be 0.528.
Consider A14G A36U C46G C62A A69C, for which the yeast fitness was ≤ 0.5.
With C27U U35C A69U, the yeast fitness was 0.802.
For the variant U8C A21U G67C A69U, the yeast fitness was ≤ 0.5.
As for A15U U19A G41C C55G C66G, the figure is ≤ 0.5.
As for C4U A20C C34G A36G A65U, the yeast fitness was ≤ 0.5.
With U35C A36G, the yeast fitness was 0.931.
For the variant U7A G10A A20C C29A, the yeast fitness came out at 0.543.
C4U G38A U47C: the yeast fitness was found to be 0.501.
C30G A36C: the yeast fitness turned out to be 0.561.
In the case of G23A C29U C33G A42G, the yeast fitness was ≤ 0.5.
For U32G A45G U47C C49U A70U, the yeast fitness was ≤ 0.5.
Consider C22U U32A C46G G52C, for which the yeast fitness was ≤ 0.5.
In the case of C4A G17C G23C A57C, the yeast fitness was ≤ 0.5.
Under C27U U35G A42U stands ≤ 0.5; under U2C U28G A43U G56C A57U G67A, ≤ 0.5.
Consider G6A U19A, for which the yeast fitness came to 0.973.
Regarding C29A C34G, the yeast fitness is ≤ 0.5.
G18A C34U A40G U47C: the yeast fitness was ≤ 0.5.
G18A C31U A70U: the yeast fitness came out at 0.656.
Under C4G A21C stands 0.609.
